A selection: hits, their analogues and other compounds. The true share with any hit is near 1.7%.
LMPTP inh – LMPTP (human) inhibition | P24666 | recombinant LMPTP-A, OMFP fluorogenic substrate, fluorescence intensity | inhibition, % at 20 µM | 360,000 tested, 0.22% active | AID 651560;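 active means compounds that cut the enzyme signal by at least half of the control window in the single-dose screen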;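 further: plate controls were DMSO wells with enzyme plus substrate for no effect and substrate without enzyme for full effect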
Target sequence (P24666 whole entry, looked up): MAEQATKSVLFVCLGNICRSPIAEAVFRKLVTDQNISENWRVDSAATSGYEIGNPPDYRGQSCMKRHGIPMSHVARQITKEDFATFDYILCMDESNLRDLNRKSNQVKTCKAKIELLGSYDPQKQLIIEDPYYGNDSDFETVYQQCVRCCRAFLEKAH
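Assay system: LMPTP-A enzyme. Input: 0.625 nM LMPTP-A final. Probe or stimulus: 400 µM OMFP. Compound dosing: single 20 µM dose. Schedule: 50 min dark incubation at room temperature. Detection: fluorescence intensity of OMFP turnover product. Read-out: percent inhibition versus substrate-only and uninhibited controls. Benchmarks: no-enzyme low control, uninhibited high control.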
DNMT1 inh – inhibitors of human DNMT1; P26358; DNMT1 molecular beacon, Hinp1I cleavage, fluorescence; inhibition (reported as % activation of signal), % at 10 µM; 360,000 tested, 0.83% active; AID 588458; in the data active means inhibition above about 50%
Scp-1 inhibitor – Scp-1 (human) phosphatase inhibition | Q9GZU7 | Recombinant Scp1, phosphopeptide, malachite green phosphate absorbance | inhibition, % at 20 µM | 340,000 tested, 0.88% active | AID 493091;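 active means inhibition above about 50% at 20 µM, limit read from the data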;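 further: plate controls were DMSO wells with enzyme for no effect and wells lacking enzyme for full effect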
Target sequence (Q9GZU7 76-261 limits assumed): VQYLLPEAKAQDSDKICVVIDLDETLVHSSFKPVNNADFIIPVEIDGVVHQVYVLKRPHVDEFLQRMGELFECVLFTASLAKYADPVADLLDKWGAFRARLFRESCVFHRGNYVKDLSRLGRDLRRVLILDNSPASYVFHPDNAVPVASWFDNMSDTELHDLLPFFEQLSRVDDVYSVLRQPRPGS
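assay system = SCP-1 phosphatase catalytic domain, residues 76-261 | buffer or medium = 50 mM Tris acetate pH 5.5, 0.005% Tween-20, 10 mM MgCl2 | incubation = enzyme reaction 45 min at room temperature, colour 5 min, stabilisation 30 min | signal = Phosphate-binding colour reagent, absorbance read at 630 nm | measure = % inhibition at 20 µM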
STEP inh – inhibitors of human striatal-enriched phosphatase STEP | inhibition, % at 20 µM | 360,000 tested, 0.25% active | recombinant STEP, OMFP fluorogenic substrate, fluorescence | AID 588621;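 active means inhibition at 20 µM, scaled per plate between control wells, above about 37%, limit read from the data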;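 further: 0% = DMSO with enzyme and substrate and 100% = substrate only without enzyme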
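System: STEP phosphatase, cell-free reaction; Buffer or medium: Bis-Tris pH 6.0 buffer with DTT, detergent; Incubation: 20 min at room temperature, dark; Measured by: fluorescence, 480/540 nm.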
SUMO1 PPI mod – SUMO1-SIM interaction modulation; inhibition, % at 20 µM; 360,000 tested, 0.33% active; SUMO1 binding to a labelled peptide, TR-FRET, 1 h; P63165; in the data active means inhibition above about 37%
Target sequence (P63165 whole entry, looked up): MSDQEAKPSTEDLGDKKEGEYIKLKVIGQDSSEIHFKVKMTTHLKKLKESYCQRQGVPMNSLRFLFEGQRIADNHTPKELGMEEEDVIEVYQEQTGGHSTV
Scp1 confirm – Scp-1 (human) inhibition, single-dose confirmed; inhibition, % at 20 µM; recombinant SCP-1 catalytic domain, phosphate release, malachite green absorbance; AID 540281; shares compounds with Scp-1 inhibitor; 2,500 tested, 61% active;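 further: plate controls were DMSO with enzyme for no effect and buffer wells lacking enzyme for full effect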
Scp-1 MG ctr – colorimetric interference in Scp-1 counter-screen | shares compounds with Scp-1 inhibitor | Colorimetric interference counterscreen, malachite green absorbance 630 nm | apparent inhibition (interference), % at 20 µM | 2,500 tested, under 10 active | AID 540313;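 further: compounds added after enzyme reaction finished so only phosphate colour detection is probed; plate controls were DMSO wells with completed Scp-1 reaction for no effect and substrate wells lacking enzyme for full effect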
Scp-1 Tm shift – Scp-1 (human) binding by thermal shift. shares compounds with Scp-1 inhibitor. Recombinant SCP1, Sypro Orange thermal shift Tm. thermal shift relative to vanadate control, % at 40 µM. 1,500 tested, 25% active. AID 540329;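 active means substances whose mean melting-temperature shift, as a percentage of the reference inhibitor's shift, reaches about 5.3%, limit read from the data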;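 further: 0% = Tm of DMSO wells and 100% = Tm with sodium orthovanadate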
Numbers without * were called inactive.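 How the source made its calls, unless noted: active means inhibition of at least 30% at 20 µM; inactive means the rest.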

`Oc1ccc(Nc2ccnc3cc(Cl)ccc23)cc1` gave LMPTP inh 3.9, DNMT1 inh 1.1, Scp-1 inhibitor -1.8, STEP inh -1.3 and SUMO1 PPI mod -16.4.
Screening O=C(N/N=C/C(Cl)=C/c1ccccc1)c1ccc2c(c1)OCO2 returned LMPTP inh 56.2*, DNMT1 inh 8.2, Scp-1 inhibitor 101.0*, STEP inh 37.5, SUMO1 PPI mod 1.8, Scp1 confirm 53.1*, Scp-1 MG ctr -17.5 and Scp-1 Tm shift -15.0.
C[C@H](CO)N1C[C@H](C)[C@@H](CN(C)Cc2ccncc2)Oc2c(NC(=O)c3ccncc3)cccc2C1=O was read as LMPTP inh -2.2, DNMT1 inh 4.2, Scp-1 inhibitor -7.7, STEP inh -1.3 and SUMO1 PPI mod 4.5.
For CCOC(=O)COc1ccccc1/C=N\NC(=O)c1cc2c(ccc3ccccc32)o1 the results were LMPTP inh 5.8, DNMT1 inh -4.8, Scp-1 inhibitor 83.7*, STEP inh 4.2, SUMO1 PPI mod -10.1, Scp1 confirm 39.4*, Scp-1 MG ctr -2.7 and Scp-1 Tm shift 0.1.
For Cc1cccn2c(=O)c3cc(C(=O)NC4CCCC4)n(C)c3nc12 the results were LMPTP inh 0.7, DNMT1 inh -2.6, Scp-1 inhibitor 67.6*, STEP inh -1.1, SUMO1 PPI mod -19.3, Scp1 confirm -12.5 and Scp-1 MG ctr -11.2.
`C=CCOc1ccc(Br)cc1/C=C1/SC(=Nc2ccc(C(=O)O)cc2)NC1=O` gave LMPTP inh 81.2*, DNMT1 inh 13.7, Scp-1 inhibitor 85.9*, STEP inh 64.7*, SUMO1 PPI mod 10.9, Scp1 confirm 75.2*, Scp-1 MG ctr -13.4 and Scp-1 Tm shift 5.0.
For COc1ccc(S(=O)(=O)CC(=O)c2cc3cc(Br)ccc3oc2=O)cc1 the results were LMPTP inh 6.3, DNMT1 inh 24.0, Scp-1 inhibitor -4.5, STEP inh 6.8 and SUMO1 PPI mod 17.1.
For COc1cc([N+](=O)[O-])ccc1NC(=S)NNC(=O)c1ccc2c(c1)OCO2 the results were LMPTP inh -1.5, DNMT1 inh -0.6, Scp-1 inhibitor -7.6, STEP inh 0.3 and SUMO1 PPI mod -31.8.
For Cn1c(=O)c2nc3ccccc3nc2n(C)c1=O the results were LMPTP inh -0.5, DNMT1 inh 4.0, Scp-1 inhibitor -5.4, STEP inh -2.4 and SUMO1 PPI mod -29.8.
`O=C1/C(=C\c2cccc([N+](=O)[O-])c2O)SC(=S)N1Cc1ccccc1` gave LMPTP inh 9.4, DNMT1 inh 7.5, Scp-1 inhibitor 73.3*, STEP inh 6.5, SUMO1 PPI mod 22.5, Scp1 confirm 15.5 and Scp-1 MG ctr -24.7.
Cn1c2ccccc2c(=O)c2ccc(C#Cc3ccccn3)cc21 was read as Scp-1 inhibitor 21.7.
For O=C(NCC(=O)N1CCC2(CC1)NCCc1[nH]cnc12)c1cccc(Cl)c1 the results were LMPTP inh 0.6, DNMT1 inh -0.8, Scp-1 inhibitor -6.5, STEP inh -0.8 and SUMO1 PPI mod 5.7.
For O=C(COC(=O)Cc1ccc(Cl)c(Cl)c1)NCc1ccco1 the results were LMPTP inh 1.8, DNMT1 inh -1.3, Scp-1 inhibitor -0.8, STEP inh 2.5 and SUMO1 PPI mod 1.7.
Screening Cc1ccc(C)c(OCC(=O)NNC(=O)c2ccc(NC(=O)C3CC3)cc2)c1 returned LMPTP inh -1.1, DNMT1 inh -0.5, Scp-1 inhibitor -1.8, STEP inh -2.6 and SUMO1 PPI mod 4.4.
For Cc1c(/C(O)=C2/C(=O)C(=O)N(CCN3CCOCC3)C2c2cccs2)cnn1-c1ccccc1 (stereo unspecified) the results were LMPTP inh -2.8, DNMT1 inh 2.6, Scp-1 inhibitor 48.2, STEP inh 4.3, SUMO1 PPI mod -8.3, Scp1 confirm -27.9 and Scp-1 MG ctr -19.9.
CC(C)(C)OC(=O)NN1CC(=O)N2Cc3ccccc3C[C@@H]2C1=O was read as LMPTP inh -1.7, DNMT1 inh -0.2, Scp-1 inhibitor -0.5, STEP inh -1.1 and SUMO1 PPI mod 10.0.
For Cc1[nH]c2ccccc2c1C(=O)COC(=O)C1CC(=O)N(Cc2ccco2)C1 (stereo unspecified) the results were LMPTP inh 0.6, DNMT1 inh -1.9, Scp-1 inhibitor 10.9, STEP inh 1.6 and SUMO1 PPI mod 4.3.
Screening CC(C)OCCOc1ccc2oc(-c3ccco3)cc(=O)c2c1 returned LMPTP inh 14.7, DNMT1 inh 28.1, Scp-1 inhibitor 61.3*, STEP inh 36.4, SUMO1 PPI mod -11.8, Scp1 confirm 59.9*, Scp-1 MG ctr -17.8 and Scp-1 Tm shift -16.7.
`O=C(CNC(=O)c1ccc(Cl)cc1)N/N=C/C=C/c1ccccc1` gave LMPTP inh 4.9, DNMT1 inh 7.5, Scp-1 inhibitor 83.5*, STEP inh 2.9, SUMO1 PPI mod -2.4, Scp1 confirm 7.5 and Scp-1 MG ctr -10.9.
`O=C(NC1CCSC1=O)c1cccc(C(=O)NC2CCSC2=O)c1` (stereo unspecified) gave LMPTP inh 8.3, DNMT1 inh 2.9, Scp-1 inhibitor 94.8*, STEP inh 0.0, SUMO1 PPI mod 0.6, Scp1 confirm 64.8*, Scp-1 MG ctr -18.1 and Scp-1 Tm shift 3.4.
`O=C(O)c1cccc(N2C(=O)C3CC=C(Cl)CC3C2=O)c1` (stereo unspecified) gave LMPTP inh -0.8, DNMT1 inh 41.9, Scp-1 inhibitor 109.1*, STEP inh 0.3, SUMO1 PPI mod 13.0, Scp1 confirm 57.4*, Scp-1 MG ctr -20.0 and Scp-1 Tm shift -23.1.
Cc1cc(C)n2cc(CSCc3ccccc3)nc2n1 was read as LMPTP inh -0.1, DNMT1 inh 1.1, Scp-1 inhibitor -4.0, STEP inh 3.0 and SUMO1 PPI mod -0.9.
C=CCn1c(=O)[nH]c2nc3cc(N=CN(C)C)c(C)cc3nc2c1=O was read as LMPTP inh -0.2, DNMT1 inh 12.3, Scp-1 inhibitor -12.0, STEP inh -10.5 and SUMO1 PPI mod -35.1.

From PubChem BioAssay
